The record followed here is publication PMC4132832 (Biochemical pharmacology, 2013).

Counter-ions that a name gives are not always drawn. A value given as a limit tells only on which side of the number the result lay.

Chain of Kir6.1/SUR2B channel (Q63664 whole entry): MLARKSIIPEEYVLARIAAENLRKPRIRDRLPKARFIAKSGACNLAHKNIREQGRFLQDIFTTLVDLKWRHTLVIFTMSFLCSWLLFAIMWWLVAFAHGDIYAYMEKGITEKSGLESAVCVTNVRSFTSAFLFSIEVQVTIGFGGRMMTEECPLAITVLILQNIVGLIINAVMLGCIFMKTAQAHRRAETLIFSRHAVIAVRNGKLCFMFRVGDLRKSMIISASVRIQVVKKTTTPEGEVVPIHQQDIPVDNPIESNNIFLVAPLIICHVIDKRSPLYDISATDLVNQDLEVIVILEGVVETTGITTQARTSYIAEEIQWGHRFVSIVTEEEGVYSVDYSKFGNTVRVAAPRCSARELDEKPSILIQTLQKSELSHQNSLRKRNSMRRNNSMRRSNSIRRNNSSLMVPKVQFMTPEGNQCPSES
Chain of Kir6.1/SUR2B channel (P70170 whole entry partner): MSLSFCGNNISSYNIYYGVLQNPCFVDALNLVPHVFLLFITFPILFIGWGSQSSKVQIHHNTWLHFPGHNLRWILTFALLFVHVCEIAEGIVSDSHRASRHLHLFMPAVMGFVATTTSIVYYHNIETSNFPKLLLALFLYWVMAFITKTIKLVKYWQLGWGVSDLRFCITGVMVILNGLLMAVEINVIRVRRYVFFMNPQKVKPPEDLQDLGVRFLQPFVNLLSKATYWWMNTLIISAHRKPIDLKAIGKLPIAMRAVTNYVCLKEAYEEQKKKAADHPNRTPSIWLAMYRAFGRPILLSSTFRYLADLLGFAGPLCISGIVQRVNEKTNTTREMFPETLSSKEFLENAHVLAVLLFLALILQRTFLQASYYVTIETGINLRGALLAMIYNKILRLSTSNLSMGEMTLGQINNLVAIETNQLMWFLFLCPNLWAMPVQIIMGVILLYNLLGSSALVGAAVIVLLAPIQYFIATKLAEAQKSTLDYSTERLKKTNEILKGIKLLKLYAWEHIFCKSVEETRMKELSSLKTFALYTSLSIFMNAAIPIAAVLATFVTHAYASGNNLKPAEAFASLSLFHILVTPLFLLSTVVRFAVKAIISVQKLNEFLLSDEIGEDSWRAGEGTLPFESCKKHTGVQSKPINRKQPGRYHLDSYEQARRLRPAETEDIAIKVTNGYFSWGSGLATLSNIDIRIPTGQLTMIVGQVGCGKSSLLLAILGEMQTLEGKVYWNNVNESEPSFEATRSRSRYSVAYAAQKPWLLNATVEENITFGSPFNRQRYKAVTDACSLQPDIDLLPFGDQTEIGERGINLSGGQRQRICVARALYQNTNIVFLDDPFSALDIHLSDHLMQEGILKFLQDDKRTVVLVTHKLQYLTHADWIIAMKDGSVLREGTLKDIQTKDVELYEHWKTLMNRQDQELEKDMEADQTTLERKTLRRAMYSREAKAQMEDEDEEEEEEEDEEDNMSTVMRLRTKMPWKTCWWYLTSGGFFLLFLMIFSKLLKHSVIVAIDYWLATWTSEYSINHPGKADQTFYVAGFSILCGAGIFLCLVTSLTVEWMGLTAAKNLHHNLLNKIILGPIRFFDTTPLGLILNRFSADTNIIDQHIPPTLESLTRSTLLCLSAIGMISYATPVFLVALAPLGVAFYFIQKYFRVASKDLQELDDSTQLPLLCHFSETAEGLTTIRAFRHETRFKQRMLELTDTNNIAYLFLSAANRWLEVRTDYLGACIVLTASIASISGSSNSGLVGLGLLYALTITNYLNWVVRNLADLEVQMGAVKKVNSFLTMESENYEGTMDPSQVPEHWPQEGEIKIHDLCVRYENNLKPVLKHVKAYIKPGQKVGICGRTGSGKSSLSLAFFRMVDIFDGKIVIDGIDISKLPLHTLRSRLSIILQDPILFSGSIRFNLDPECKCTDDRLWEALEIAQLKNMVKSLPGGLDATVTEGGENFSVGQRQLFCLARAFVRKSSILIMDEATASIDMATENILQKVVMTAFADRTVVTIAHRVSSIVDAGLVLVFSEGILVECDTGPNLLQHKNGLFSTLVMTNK

The experiment deals with Kir6.1/SUR2B channel (Rattus norvegicus, UniProt Q63664). As to the kind of experiment: whole-cell voltage clamp, HEK293. It counts as cell-based. The gist of the method:
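Rat Kir6.1 and SUR2B co-expressed in HEK293 with GFP marker, whole-cell patched at room temperature, holding 0 mV, 600-ms steps to -80 mV, symmetric 145 mM K+. Bath: K-gluconate/KCl, EGTA, glucose, HEPES pH 7.4. Pipette adds 1 mM K2ATP, 0.5 mM NaADP and 1 mM MgCl2. Plateau current normalized to the pinacidil/glibenclamide window. IC50 from Hill fit.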
`CCOc1ccc(C=C2SC(=O)N(CCN)C2=O)cc1` [A6355, 3-(2-aminoethyl)-5-[(4-ethoxyphenyl)methylidene]-1,3-thiazolidine-2,4-dione hydrochloride] displayed an IC50 of 8 µM. The figure for `O=C1NC(=O)/C(=C/c2ccc3nccnc3c2)S1` [AS605240, (5Z)-5-(quinoxalin-6-ylmethylidene)-1,3-thiazolidine-2,4-dione] is 60 µM; for `O=C1NC(=O)/C(=C/c2ccc(-c3ccc(F)cc3O)o2)S1` [AS-252424, (5Z)-5-[[5-(4-fluoro-2-hydroxyphenyl)furan-2-yl]methylidene]-1,3-thiazolidine-2,4-dione] it is 4 µM; for `O=C1NC(=O)C(Cc2ccc(O)cc2)S1` (stereo not drawn) [CDS005865, 5-(4-hydroxybenzyl)-2,4-thiazolidinedione] it is over 100 µM. As for `CCc1ccc(C(=O)COc2ccc(CC3SC(=O)NC3=O)cc2)nc1` (stereo not drawn) [Cay10415, 5-[[4-[2-(5-ethylpyridin-2-yl)-2-oxoethoxy]phenyl]methyl]-1,3-thiazolidine-2,4-dione], the IC50 amounted to 15 µM. Consider `CC1(COc2ccc(CC3SC(=O)NC3=O)cc2)CCCCC1` (stereo not drawn) [Ciglitazone, 5-[[4-[(1-methylcyclohexyl)methoxy]phenyl]methyl]-1,3-thiazolidine-2,4-dione], for which half-maximal inhibition (IC50) was put at 120 µM. The figure for `Cc1oc(-c2ccccc2)nc1CCC(=O)c1ccc(CC2SC(=O)NC2=O)cc1` (stereo not drawn) [Darglitazone, 5-[[4-[3-(5-methyl-2-phenyl-1,3-oxazol-4-yl)propanoyl]phenyl]methyl]-1,3-thiazolidine-2,4-dione] is 25 µM; for `O=C1NC(=O)C(Cc2ccc3c(c2)CC[C@H](Cc2ccccc2)O3)S1` (stereo partly drawn) [Englitazone, 5-[(2-benzyl-3,4-dihydro-2H-chromen-6-yl)methyl]-1,3-thiazolidine-2,4-dione] it is 7 µM; for `CC(C)OC(=O)C(C)(C)Oc1ccc(C(=O)c2ccc(Cl)cc2)cc1` [Fenofibrate, propan-2-yl 2-[4-(4-chlorobenzoyl)phenoxy]-2-methylpropanoate] it is 80 µM. The figure for `Cc1cc(SCc2sc(-c3ccc(C(F)(F)F)c(F)c3)nc2C)ccc1OCC(=O)O` [GW0742, 2-[4-[[2-[3-fluoro-4-(trifluoromethyl)phenyl]-4-methyl-1,3-thiazol-5-yl]methylsulfanyl]-2-methylphenoxy]acetic acid] is 80 µM; for `Cc1cc(SCc2sc(-c3ccc(C(F)(F)F)cc3)nc2C)ccc1OCC(=O)O` [GW501516, 2-[2-methyl-4-[[4-methyl-2-[4-(trifluoromethyl)phenyl]-1,3-thiazol-5-yl]methylsulfanyl]phenoxy]acetic acid] it is 120 µM. Next, `Cc1ccc(C)c(OCCCC(C)(C)C(=O)O)c1` [Gemfibrozil, 5-(2,5-dimethylphenoxy)-2,2-dimethylpentanoic acid]: 290 µM; `CCc1ccc(CCOc2ccc(CC3SC(=O)NC3=O)cc2)nc1` (stereo not drawn) [Pioglitazone, 5-[[4-[2-(5-ethylpyridin-2-yl)ethoxy]phenyl]methyl]-1,3-thiazolidine-2,4-dione]: 95 µM; `CN(CCOc1ccc(CC2SC(=O)NC2=O)cc1)c1ccccn1` (stereo not drawn) [Rosiglitazone, 5-[[4-[2-[methyl(pyridin-2-yl)amino]ethoxy]phenyl]methyl]-1,3-thiazolidine-2,4-dione]: 12 µM. `Cc1c(C)c2c(c(C)c1O)CCC(C)(COc1ccc(CC3SC(=O)NC3=O)cc1)O2` (stereo not drawn) [Troglitazone, 5-[[4-[(6-hydroxy-2,5,7,8-tetramethyl-3,4-dihydrochromen-2-yl)methoxy]phenyl]methyl]-1,3-thiazolidine-2,4-dione] registered an IC50 of 100 µM.
